From publication PMC7445463 (Diabetologia, 2020)

Tests used:
[1] = iv bolus of purified MGO in mice, immune cell numbers; assay type: in vivo, mouse
[2] = test system: human retinal endothelial cells (hRECs); assay: MGO exposure of human retinal endothelial cells; assay type: cell-based; conditions: 500μM, 72h
[3] = test system: differentiated adipocytes (wild type); assay: Adipocyte glucose uptake after dexamethasone; assay type: cell-based, human; conditions: 0.3 μM/24 h; WT cultures; n=6
Notch pathway = assay: PHA-activated co-cultures of obASCs and MNCs; assay type: cell-based, human; conditions: PHA-activated obASC/MNC co-cultures
How it was run: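 Human obese adipose-derived stem cells were co-cultured with mononuclear cells under phytohemagglutinin A activation, with or without the Notch inhibitor DAPT. Separately, the stem cells were transfected or not with Dner-targeting siRNA. Cytokine secretion into the medium was measured by ELISA, and expression by RT-qPCR.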

neprilysin [4] = molecular target: neprilysin (Mus musculus, UniProt Q61391); assay: Exogenous glucagon after sacubitril in mice; assay type: in vivo; conditions: 0.7 nmol/g; glucagon 96 ng/g; n=10
[5] = test system: Primary human retinal microvascular endothelial cells (ACBRI-181); assay: DMOG chemical hypoxia model; assay type: cell-based; conditions: DHA 50μM, AICAR 0.5mM; DMOG 400 μM 24h
How it was run: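 Primary human retinal microvascular endothelial cells (passage 6–8) grown in endothelial growth medium with 10% FBS. At 70% confluence, exposed 24 h to DMOG 400 μM with or without AICAR 0.5 mM or DHA 50 μM. HIF-1α, HIF-2α, VEGF, ZO-1 and vimentin assessed by immunofluorescence, plus a cell migration assay. AMPK activity by western blot.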

[6] = 6 weeks
Arrb2+/+ beta cells = assay: F-actin depolymerisation, phalloidin staining; assay type: cell-based, mouse; conditions: 1μmol/l
How it was run: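 F-actin depolymerisation assessed by Alexa Fluor 488-conjugated phalloidin staining. FAK phosphorylation assessed by immunofluorescence.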

[7] = 1.5 mg once weekly; 95% CI 0.79, 0.99; cited from earlier work
[8] = 4-week treatment of DIO mice, body weight loss; assay type: in vivo, mouse; conditions: s.c., 4 weeks, human equivalent doses
rats with CHF = assay type: in vivo, rat; conditions: 30 mg/kg PO
[9] = test system: patients with T2D and CV disease; assay: EMPA-REG OUTCOME post hoc analyses; design: species or system human; conditions: in vivo
[10] = test system: isolated diabetic mouse hearts; assay: Langendorff-perfused db/db hearts, stable isotope analysis
[11] = 24-week empagliflozin appetite trial in overweight/obesity and T2D; assay type: in vivo, human
[12] = Empagliflozin 4-week crossover study, cardiac PET/CT; assay type: in vivo, human
[13] = Empagliflozin 24 weeks in T2DM and HFpEF; assay type: in vivo, human; conditions: after 24 weeks; baseline 126
[14] = test system: patients with type 2 diabetes; assay: Network meta-analysis of antidiabetic medications on blood pressure; design: species or system human
[15] = Brain insulin sensitivity by fMRI with intranasal insulin, prediabetes; assay type: in vivo, human; conditions: 25 mg qd, 8 weeks
[16] = HFD-induced obese mice, empagliflozin 8 weeks; assay type: in vivo, mouse; design: AUC glucose / AUC insulin: unit not given beside the values
[17] = db/db mice, empagliflozin alone or with linagliptin, 8 weeks; assay type: in vivo, mouse; conditions: 10 mg/kg (of each)
How it was run: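 Male 8-week-old db/db mice (BKS.Cg-Dock7m+/+Leprdb/J) received vehicle, SGLT2 inhibitor 10 mg/kg, or SGLT2 inhibitor plus DPP4 inhibitor (10 mg/kg each) for 8 weeks. Heterozygous db/+ mice served as non-diabetic controls. Plasma glucose, fructosamine, glycated albumin and urinary albumin-to-creatinine ratio were measured at weeks 0 and 8.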

[18] = ACCORD trial, cardiovascular autonomic neuropathy; assay type: in vivo, human; conditions: 95%CI 0.78 - 1.07
C2C12 murine myotubes = assay: ATPγS glucose uptake; assay type: cell-based; conditions: 100 μM
Rev-erbα = Rev-erbα agonist and antagonist in beta cells and human islets; assay type: cell-based
How it was run: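 Cells used were rat INS-1E, human EndoC-βH1 and human islets. Rev-erbα was modulated with agonist, antagonist or siRNA knock-down. Stress was glucotoxicity (INS-1E, EndoC-βH1) or cytokines (INS-1E, human islets). Glucose-induced insulin secretion was read by HTRF, apoptosis as cleaved caspase-3, and Rev-erbα protein by western blot.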

[19] = EVOLVE study, insulin detemir in pregnancy; assay type: in vivo, human; conditions: 727 vs 730 women
How it was run: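 […] in women with pre-existing diabetes comparing the test basal insulin with another basal insulin. The primary endpoint was the number of women completing ≥22 weeks of gestation without major congenital malformations, perinatal death or neonatal death. It was analysed as crude and adjusted risk difference between treatment groups.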

Piezo1 [20] = molecular target: Piezo1 (Homo sapiens, UniProt Q92508); assay: Ca2+ imaging in human β-cells; assay type: cell-based
Piezo1 (Homo sapiens, UniProt Q92508), sequence (Q92508 whole entry): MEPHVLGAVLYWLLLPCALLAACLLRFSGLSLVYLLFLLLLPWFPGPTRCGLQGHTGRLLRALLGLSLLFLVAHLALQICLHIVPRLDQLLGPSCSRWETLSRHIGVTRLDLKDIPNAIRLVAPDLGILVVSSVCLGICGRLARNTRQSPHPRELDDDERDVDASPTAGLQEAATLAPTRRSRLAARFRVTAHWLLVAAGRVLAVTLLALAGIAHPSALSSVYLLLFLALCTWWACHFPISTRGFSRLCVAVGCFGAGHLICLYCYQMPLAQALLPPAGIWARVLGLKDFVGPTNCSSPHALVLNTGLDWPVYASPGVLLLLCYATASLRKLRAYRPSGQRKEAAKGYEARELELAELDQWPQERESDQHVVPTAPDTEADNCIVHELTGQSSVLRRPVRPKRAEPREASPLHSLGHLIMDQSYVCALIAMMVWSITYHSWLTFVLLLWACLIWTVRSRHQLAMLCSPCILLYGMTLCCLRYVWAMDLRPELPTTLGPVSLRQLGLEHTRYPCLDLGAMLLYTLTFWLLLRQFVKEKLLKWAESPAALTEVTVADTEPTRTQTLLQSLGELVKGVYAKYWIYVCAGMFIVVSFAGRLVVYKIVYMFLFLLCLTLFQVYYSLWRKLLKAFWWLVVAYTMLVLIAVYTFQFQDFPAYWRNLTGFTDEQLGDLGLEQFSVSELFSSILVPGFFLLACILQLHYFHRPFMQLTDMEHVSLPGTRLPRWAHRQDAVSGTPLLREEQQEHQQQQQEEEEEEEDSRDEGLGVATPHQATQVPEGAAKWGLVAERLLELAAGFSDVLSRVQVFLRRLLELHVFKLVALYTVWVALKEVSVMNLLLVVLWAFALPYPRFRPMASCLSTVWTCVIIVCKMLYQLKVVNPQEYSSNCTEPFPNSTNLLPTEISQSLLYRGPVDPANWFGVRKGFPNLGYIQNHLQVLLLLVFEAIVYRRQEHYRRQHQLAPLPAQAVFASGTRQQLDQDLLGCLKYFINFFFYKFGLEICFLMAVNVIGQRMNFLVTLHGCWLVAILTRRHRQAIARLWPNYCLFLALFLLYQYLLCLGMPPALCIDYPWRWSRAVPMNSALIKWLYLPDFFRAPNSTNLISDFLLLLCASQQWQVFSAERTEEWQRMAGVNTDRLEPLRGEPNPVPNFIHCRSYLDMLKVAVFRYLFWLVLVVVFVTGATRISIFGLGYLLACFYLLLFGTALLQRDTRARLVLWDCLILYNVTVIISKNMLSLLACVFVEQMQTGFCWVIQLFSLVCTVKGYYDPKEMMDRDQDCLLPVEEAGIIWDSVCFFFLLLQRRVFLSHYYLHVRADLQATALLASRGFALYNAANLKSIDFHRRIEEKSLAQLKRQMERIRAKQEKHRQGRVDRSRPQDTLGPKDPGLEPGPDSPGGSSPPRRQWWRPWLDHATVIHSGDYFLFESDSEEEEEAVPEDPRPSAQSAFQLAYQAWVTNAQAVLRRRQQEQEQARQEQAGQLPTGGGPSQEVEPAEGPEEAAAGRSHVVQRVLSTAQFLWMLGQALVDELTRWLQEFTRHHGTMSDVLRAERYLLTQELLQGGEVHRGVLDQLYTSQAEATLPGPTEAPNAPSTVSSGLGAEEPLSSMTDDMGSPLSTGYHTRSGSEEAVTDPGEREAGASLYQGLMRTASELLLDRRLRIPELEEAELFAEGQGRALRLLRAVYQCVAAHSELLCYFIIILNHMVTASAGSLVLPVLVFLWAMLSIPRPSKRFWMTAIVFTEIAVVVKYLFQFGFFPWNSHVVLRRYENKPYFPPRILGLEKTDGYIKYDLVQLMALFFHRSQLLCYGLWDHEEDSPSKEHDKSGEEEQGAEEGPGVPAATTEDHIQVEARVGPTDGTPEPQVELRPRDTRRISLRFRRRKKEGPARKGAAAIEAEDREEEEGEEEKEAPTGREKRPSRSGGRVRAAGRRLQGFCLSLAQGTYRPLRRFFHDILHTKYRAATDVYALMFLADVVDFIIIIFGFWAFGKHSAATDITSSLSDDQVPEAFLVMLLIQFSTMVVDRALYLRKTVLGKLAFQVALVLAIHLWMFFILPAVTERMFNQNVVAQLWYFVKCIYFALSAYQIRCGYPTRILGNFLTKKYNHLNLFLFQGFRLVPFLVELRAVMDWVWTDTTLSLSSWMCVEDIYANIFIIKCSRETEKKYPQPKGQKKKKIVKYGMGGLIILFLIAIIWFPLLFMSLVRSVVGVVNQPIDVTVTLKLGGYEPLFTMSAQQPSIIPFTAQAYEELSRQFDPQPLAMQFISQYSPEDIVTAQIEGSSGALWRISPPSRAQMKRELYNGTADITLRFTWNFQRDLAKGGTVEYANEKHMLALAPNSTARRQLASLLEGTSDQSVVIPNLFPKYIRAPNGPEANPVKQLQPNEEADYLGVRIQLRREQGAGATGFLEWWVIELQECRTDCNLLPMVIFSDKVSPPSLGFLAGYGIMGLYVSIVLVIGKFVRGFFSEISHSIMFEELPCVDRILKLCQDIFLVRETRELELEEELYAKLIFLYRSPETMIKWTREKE
How it was run: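 Human β-cells loaded for Ca2+ imaging. Amplitude of glucose-induced [Ca2+]i oscillations recorded with and without a Piezo1-inhibiting test compound.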

Piezo1 [21] = molecular target: Piezo1 (Mus musculus, UniProt E2JF22); assay: In situ pancreas perfusion, insulin secretion
Piezo1 (Mus musculus, UniProt E2JF22), sequence (E2JF22 whole entry, the tested form may be a part): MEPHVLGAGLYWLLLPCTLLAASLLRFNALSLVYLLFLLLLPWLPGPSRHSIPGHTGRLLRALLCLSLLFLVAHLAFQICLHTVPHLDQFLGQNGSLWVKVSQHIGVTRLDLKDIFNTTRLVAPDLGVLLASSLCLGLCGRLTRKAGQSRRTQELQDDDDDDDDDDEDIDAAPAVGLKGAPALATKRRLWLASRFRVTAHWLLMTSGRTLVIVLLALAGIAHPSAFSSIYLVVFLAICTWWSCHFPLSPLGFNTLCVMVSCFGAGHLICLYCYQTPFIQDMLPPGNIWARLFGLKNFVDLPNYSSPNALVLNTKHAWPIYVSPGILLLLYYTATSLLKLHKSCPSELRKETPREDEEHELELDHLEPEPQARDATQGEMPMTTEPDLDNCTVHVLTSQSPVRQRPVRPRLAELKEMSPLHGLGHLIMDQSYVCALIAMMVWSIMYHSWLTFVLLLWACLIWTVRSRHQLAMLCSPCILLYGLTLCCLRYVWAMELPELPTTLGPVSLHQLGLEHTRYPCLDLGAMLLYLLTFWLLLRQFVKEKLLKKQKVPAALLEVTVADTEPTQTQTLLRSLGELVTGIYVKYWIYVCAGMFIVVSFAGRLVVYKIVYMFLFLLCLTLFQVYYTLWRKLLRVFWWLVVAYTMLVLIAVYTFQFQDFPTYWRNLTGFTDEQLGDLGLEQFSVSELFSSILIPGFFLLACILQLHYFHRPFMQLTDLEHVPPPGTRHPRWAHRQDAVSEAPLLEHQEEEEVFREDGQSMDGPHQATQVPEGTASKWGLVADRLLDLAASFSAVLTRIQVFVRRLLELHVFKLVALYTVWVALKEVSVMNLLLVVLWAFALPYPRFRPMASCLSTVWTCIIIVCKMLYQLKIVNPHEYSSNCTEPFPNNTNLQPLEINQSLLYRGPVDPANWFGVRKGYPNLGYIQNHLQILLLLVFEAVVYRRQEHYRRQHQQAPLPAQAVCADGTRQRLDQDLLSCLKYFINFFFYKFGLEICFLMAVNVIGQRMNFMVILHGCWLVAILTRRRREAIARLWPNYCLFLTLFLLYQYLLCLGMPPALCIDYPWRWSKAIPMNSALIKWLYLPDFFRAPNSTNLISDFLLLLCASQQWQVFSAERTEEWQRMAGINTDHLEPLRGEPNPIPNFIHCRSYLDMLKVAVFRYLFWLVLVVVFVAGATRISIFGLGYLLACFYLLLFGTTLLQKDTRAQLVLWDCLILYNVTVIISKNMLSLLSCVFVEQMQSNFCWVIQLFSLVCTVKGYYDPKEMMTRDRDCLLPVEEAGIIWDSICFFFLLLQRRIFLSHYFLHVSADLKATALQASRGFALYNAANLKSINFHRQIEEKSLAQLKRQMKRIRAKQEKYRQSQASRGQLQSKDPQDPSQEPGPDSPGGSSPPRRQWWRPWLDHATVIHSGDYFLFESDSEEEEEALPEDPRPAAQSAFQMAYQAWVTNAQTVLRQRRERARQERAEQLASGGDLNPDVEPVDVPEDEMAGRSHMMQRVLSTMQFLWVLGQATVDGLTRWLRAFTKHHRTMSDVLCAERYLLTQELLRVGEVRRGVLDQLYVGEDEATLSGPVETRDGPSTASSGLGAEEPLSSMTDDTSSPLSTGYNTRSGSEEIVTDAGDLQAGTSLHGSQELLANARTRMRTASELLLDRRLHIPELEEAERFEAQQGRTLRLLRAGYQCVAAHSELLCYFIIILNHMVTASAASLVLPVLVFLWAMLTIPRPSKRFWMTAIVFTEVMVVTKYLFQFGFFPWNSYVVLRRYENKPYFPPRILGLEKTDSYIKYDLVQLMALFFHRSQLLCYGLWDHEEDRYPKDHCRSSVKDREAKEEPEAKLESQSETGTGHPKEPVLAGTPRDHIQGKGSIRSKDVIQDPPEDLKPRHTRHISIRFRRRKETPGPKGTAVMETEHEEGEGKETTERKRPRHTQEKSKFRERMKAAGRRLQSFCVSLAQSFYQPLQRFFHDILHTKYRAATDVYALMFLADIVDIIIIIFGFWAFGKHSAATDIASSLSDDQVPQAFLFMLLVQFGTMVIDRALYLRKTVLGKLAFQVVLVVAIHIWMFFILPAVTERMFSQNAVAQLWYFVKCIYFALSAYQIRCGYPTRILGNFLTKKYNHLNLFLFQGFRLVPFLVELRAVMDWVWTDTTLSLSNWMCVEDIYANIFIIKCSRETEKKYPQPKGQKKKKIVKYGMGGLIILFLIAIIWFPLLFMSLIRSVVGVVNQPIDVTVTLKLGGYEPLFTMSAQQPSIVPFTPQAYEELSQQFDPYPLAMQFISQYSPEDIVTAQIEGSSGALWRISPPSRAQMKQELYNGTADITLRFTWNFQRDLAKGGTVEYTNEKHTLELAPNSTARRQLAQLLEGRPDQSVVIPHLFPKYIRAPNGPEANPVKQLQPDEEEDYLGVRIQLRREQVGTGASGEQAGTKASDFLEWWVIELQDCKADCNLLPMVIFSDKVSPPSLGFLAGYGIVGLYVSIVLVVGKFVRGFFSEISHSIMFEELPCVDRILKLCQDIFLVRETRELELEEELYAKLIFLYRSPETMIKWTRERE
How it was run: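 Mice were β-cell-specific Piezo1 knockouts (RIP-Cre+Piezo1f/f). Insulin secretion was measured by in situ pancreas perfusion.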

CREDENCE trial = assay type: in vivo, human
[22] = test system: patients with type 2 diabetes and CKD; assay: CREDENCE acute eGFR decline; assay type: in vivo, human; conditions: week 3
adiponectin receptor = assay: HFD-fed DBA/2J mice with AdipoRon, 9 weeks; assay type: in vivo, mouse; conditions: HFD supplemented with AdipoRon
[23] = Intrajejunal metformin with or without bile exclusion or TCA, T2DM; assay type: in vivo, human; conditions: metformin with TCA 4 g supplementation; endogenous bile included
CAROLINA trial = assay type: in vivo, human; conditions: 5 mg; regardless of age group
[24] = i.v. beta-hydroxybutyrate infusion crossover study, T2D; assay type: in vivo, human
neprilysin [25] = molecular target: neprilysin (Homo sapiens, UniProt P08473); assay: Mixed meal after single dose sacubitril/valsartan, healthy males; assay type: in vivo; conditions: 194 mg sacubitril / 206 mg valsartan single dose
[26] = seven- and ninety-day treatment

CC(=O)C=O [MGO, methylglyoxal]
increase of circulating neutrophils vs PBS ([1]; 25μg iv bolus, after 10 min): 7 fold | increase of hepatic neutrophils ([1]; 10 min post injection): 9 fold | decrease of CD11b expression in the aorta ([1]; after 10 min): 19.9 fold | macrophage numbers in the liver ([1]; after 72h, control 24.2±6.8): 35.7±6.5 macrophages per microscopic view | impairment of tube formation capacity [2]: ~ 70% | impairment of cell migration ([2]; transwell assay): ~ 30%

C[C@@H]1C[C@H]2[C@@H]3CCC4=CC(=O)C=C[C@]4(C)[C@@]3(F)[C@@H](O)C[C@]2(C)[C@@]1(O)C(=O)CO [dexamethasone]
reduction of basal and insulin-stimulated glucose uptake [3]: ~ 50%

C[C@H](NC(=O)Cc1cc(F)cc(F)c1)C(=O)N[C@H](C(=O)OC(C)(C)C)c1ccccc1 [DAPT]
IL-17A secretion (Notch pathway): significantly inhibited

CCOC(=O)[C@H](C)C[C@@H](Cc1ccc(-c2ccccc2)cc1)NC(=O)CCC(=O)O [Sacubitril, sacubitril]
increase of exogenous glucagon levels (iAUC0-60 min) (neprilysin [4]): 1.9 fold

NC(=O)c1ncn([C@@H]2O[C@H](COP(=O)(O)O)[C@@H](O)[C@H]2O)c1N [AICAR, 5-aminoimidazole-4-carboxamide ribonucleotide]
DMOG-induced abnormalities (HIF, VEGF, ZO-1, vimentin, migration) [5]: fully prevented

CCOc1ccc(Cc2cc([C@@H]3O[C@H](CO)[C@@H](O)[C@H](O)[C@H]3O)ccc2Cl)cc1 [DAPA, dapagliflozin]
hepatic uptake of fatty acids vs placebo ([6]; 10 mg/day): increased | plasma NT-proBNP levels [6]: unaffected

O=C1NC(=O)/C(=C/c2ccc3c(c2)OC(F)(F)O3)S1 [AS604850]
reduction of F-actin depolymerisation by GIP stimulation (Arrb2+/+ beta cells): ~ 30%

dulaglutide
MACE-3 hazard ratio vs placebo [7]: 0.88 | body weight loss vs vehicle [8]: -2.5%

OC[C@H]1O[C@@H](c2ccc(Cl)c(Cc3ccc(O[C@H]4CCOC4)cc3)c2)[C@H](O)[C@@H](O)[C@@H]1O [EMPA, empagliflozin]
myocardial perfusion (rats with CHF; long-term (90 days)): increased | exercise capacity (rats with CHF; long-term (90 days), p=0.06): increased | LV EDP (rats with CHF; [26]): reductions | LV ESP (rats with CHF; [26]): increases | patients with insulin dose reduction >10% [9]: 14.0% | 13C labeling of lactate ([10]; 1 μM, 35 min, 13C glucose perfusion, vehicle 58 ± 2): 50 ± 3% | glucose-6-phosphate content ([10]; 1 μM, 35 min, vehicle 5.2 ± 0.8): 3.3 ± 0.4 AU | 13C labeling of α-KG ([10]; 13C palmitate perfusion, vehicle 79 ± 1): 86 ± 1% | circulating PYY vs placebo ([11]; 12-weeks, 3-hour mixed meal tolerance test, P = 0.003): elevated | circulating GLP-1 vs placebo (GEE) ([11]; overall across follow-up, P = 0.016): higher | myocardial glucose uptake (MGU) ([12]; 18F-FDG PET, placebo 1.4±0.6): 0.6±0.6 μmol/100g/min | 48-hour mean blood glucose ([12]; four weeks, placebo 9.4 ± 2.2): 8.0 ± 0.9 | reduction of postabsorptive myocardial glucose uptake ([12]; in vivo): 57% | circulating FFA ([12]; placebo 0.8±3): 1.0 ± 0.4 mmol/L | FFA esterification rate ([12]; placebo 1.1±0.6): 1.3±0.7 μmol/100g/min | myocardial FFA oxidation rate ([12]; placebo 8.0±3.1): 7.2±3.1 μmol/100g/min | total FFA uptake rate ([12]; placebo 9.1±3.2): 8.4±3.6 μmol/100g/min | myocardial oxygen consumption ([12]; placebo 9.77 ± 1.34): 8.97 ± 1.11 ml/100g/min | myocardial external energy efficiency ([12]; placebo 27.7±4.5): 29.5±7.3% | 3-hydroxybutyrate ([12]; placebo 65 ± 8): 130 ± 17 µmol/L | 24-hour mean arterial pressure ([12]; placebo 92±8): 88±5 mmHg

OC[C@H]1O[C@@H](c2ccc(Cl)c(Cc3ccc(O[C@H]4CCOC4)cc3)c2)[C@H](O)[C@@H](O)[C@@H]1O [empagliflozin]
left ventricular mass index (LVMI) [13]: 111,1 g/m2 | systolic blood pressure, empagliflozin vs dapagliflozin ([14]; CI -2.35 to -0.12): -1.24 mmHg | diastolic blood pressure, mean difference versus placebo ([14]; network meta-analysis): -1.73 mmHg | hypothalamic blood flow response to intranasal insulin [15]: significant insulin-induced decrease | body weight ([16]; 10mg/kg, 8 weeks, HFD 49.5 ± 2.8): 41.2 ± 1.5 g | fat mass ([16]; HFD 17.6 ± 3.4): 10.7 ± 2.6 g | AUC insulin ([16]; HFD 9617± 242): 6263 ± 337 | AUC glucose ([16]; HFD 38739± 1750): 27714 ± 1052 | plasma glucose, fructosamine, glycated albumin and UACR [17]: decreased

CC(C)OC(=O)C(C)(C)Oc1ccc(C(=O)c2ccc(Cl)cc2)cc1 [Fenofibrate]
CAN outcome OR [18]: 0.91

Nc1ncnc2c1ncn2[C@@H]1O[C@H](CO[P@](=O)(O)O[P@](=O)(O)O[P@@](=O)(O)S)[C@@H](O)[C@H]1O [ATPγS]
glucose uptake (C2C12 murine myotubes): increased glucose uptake

CCOC(=O)C1Cc2ccccc2CN1C(=O)c1ccc(SC)s1 (stereo not shown) [SR8278]
attenuation of beta-cell apoptosis (Rev-erbα; glucotoxicity or cytokines, antagonist or siRNA): ~ 30%

insulin detemir [IDet]
risk of major congenital malformations, perinatal or neonatal deaths vs other basal insulin [19]: not associated with excess risk

GsMTx4
reduction of amplitude of glucose-induced [Ca2+]i oscillations (Piezo1 [20]): ~ 80% | reduction of insulin release (Piezo1 [21]): > 30%

Cc1ccc([C@@H]2O[C@H](CO)[C@@H](O)[C@H](O)[C@H]2O)cc1Cc1ccc(-c2ccc(F)cc2)s1 [CANA, canagliflozin]
HHF alone HR vs placebo (CREDENCE trial; 95% CI 0.47-0.80): 0.61 | HHF/CV death HR vs placebo (CREDENCE trial; 95% CI 0.57, 0.83, median 2.6 years): 0.69 | reduction of risk of HHF/CV death (CREDENCE trial; overall population): 31% | participants with >30% decline [22]: 4%

O=C(COc1ccc(C(=O)c2ccccc2)cc1)NC1CCN(Cc2ccccc2)CC1 [AdipoRon]
HFD-induced weight gain (adiponectin receptor): reduced

CCOC(=O)N1CCC(CN(Cc2ccc(Cl)cc2)Cc2ccc([N+](=O)[O-])s2)C1 (stereo not shown) [SR9009]
decrease of glucose-stimulated insulin secretion (Rev-erbα; INS-1E cells and human islets): 70%

C[C@H](CCC(=O)NCCS(=O)(=O)O)[C@H]1CC[C@H]2[C@@H]3[C@H](O)C[C@@H]4C[C@H](O)CC[C@]4(C)[C@H]3C[C@H](O)[C@]12C [TCA, taurocholic acid]
plasma glucose iAUC 0-180 min [23]: 568 ± 38 mmol·min/L

CC#CCn1c(N2CCC[C@@H](N)C2)nc2c1c(=O)n(Cc1nc(C)c3ccccc3n1)c(=O)n2C [linagliptin]
hypoglycaemia rates vs glimepiride (CAROLINA trial): significantly lower

CC(O)CC(=O)O (stereo not drawn) [Beta-hydroxybutyrate, beta-hydroxybutyrate]
increase in heart rate vs placebo ([24]; n=17): 13.7 ± 1.2 bpm | beta-hydroxybutyrate levels during infusion ([24]; placebo 0.1 ± 0.6): 2.4 ± 0.6 mM

CC/C=C\C/C=C\C/C=C\C/C=C\C/C=C\C/C=C\CCC(=O)O [DHA, docosahexaenoic acid]
DMOG-induced abnormalities (HIF, VEGF, ZO-1, vimentin, migration) [5]: fully prevented

sacubitril / valsartan [sacubitril/valsartan]
increase of postprandial glucagon levels (iAUC0-240 min) (neprilysin [25]): 2.7 fold

Clc1cccc(Cl)c1CSc1nnc(-c2cnccn2)s1 [yoda1]
increase of insulin secretion (Piezo1 [21]; glucose alone almost 3-fold): ~ 7 fold
